Measured values as given in ChEMBL document CHEMBL1125609, “Nucleosides and nucleotides. 97. Synthesis of new broad spectrum antineoplastic nucleosides, 2'-deoxy-2'-methylidenecytidine (DMDC) and its derivatives” (J Med Chem, 1991).
Values after ≈ are worked out from the molar mass of the structure shown.

Key:
L1210 = experiment: In vitro cytotoxic activity against Murine leukemia L1210 cells.; type: functional, cell-based; conditions: Mus musculus
Summary of the method: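 L1210 murine leukemia cells seeded at 1 × 10⁴/well, exposed with or without compound for 72 h; MTT then added and OD 570 nm read. % inhibition = [1 − OD sample/OD control] × 100; IC50 (μg/mL) taken as concentration giving 50% growth inhibition.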

PC-14 = experiment: In vitro inhibitory activity against Human lung adenocarcinoma (PC-14) cell line.; type: functional, cell-based
Summary of the method: (§1)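 Each tumor cell line seeded at 1 × 10⁴/well and incubated with or without compound for 72 h; growth measured by MTT reduction, OD 570 nm, % inhibition relative to untreated control wells. IC50 (μg/mL) is the concentration giving 50% inhibition of cell growth.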

T-24 = experiment: In vitro inhibitory activity against Human bladder transitional-cell carcinoma (T-24) cell line.; type: functional, cell-based; summary of the method: as §1
HL-60 = experiment: In vitro inhibitory activity against Human promyelocytic leukemia (HL-60) cell line.; type: functional, cell-based; summary of the method: as §1
PC-6 = experiment: In vitro inhibitory activity against Human lung small-cell carcinoma (PC-6) cell line.; type: functional, cell-based; summary of the method: as §1
SW480 = experiment: In vitro inhibitory activity against Human colon adenocarcinoma (SW-480) cell line.; type: functional, cell-based; summary of the method: as §1
B16 = experiment: In vitro inhibitory activity against Mouse melanoma (B16) cell line.; type: functional, cell-based; summary of the method: as §1
U-937 = experiment: In vitro inhibitory activity against Human histiocytic lymphoma (U-937) cell line.; type: functional, cell-based; summary of the method: as §1
KB = experiment: In vitro inhibitory activity against Human oral epidermoid carcinoma (KB) cell line.; type: functional, cell-based; summary of the method: as §1
P-36 (Homo sapiens) = experiment: In vitro inhibitory activity against Human melanoma (P-36) cell line.
CCRF-CEM = experiment: In vitro inhibitory activity against Human T-cell acute lymphoblastoid leukemia (CCRF CEM) cell line.; type: functional, cell-based; summary of the method: as §1
PC10 = experiment: In vitro inhibitory activity against Human lung squamous cell carcinoma (PC-10) cell line.; type: functional, cell-based; summary of the method: as §1
PC-13 = experiment: In vitro inhibitory activity against Human lung large-cell carcinoma (PC-13) cell line.; type: functional, cell-based; summary of the method: as §1
[1] = tested on: Lewis lung carcinoma cell line; experiment: In vitro inhibitory activity against Mouse Lewis lung carcinoma (3LL) cell line.; type: functional, cell-based; summary of the method: as §1
[2] = tested on: KATO III stomach cancer cell line; experiment: In vitro inhibitory activity against Human gastric carcinoma (KATO III) cell line.; type: functional, cell-based; summary of the method: as §1
MOLT-4 = experiment: In vitro inhibitory activity against Human T-cell acute lymphoblastic leukemia (MOLT-4) cell line.; type: functional, cell-based; summary of the method: as §1
TE-2 = experiment: In vitro inhibitory activity against Human esophagus adenocarcinoma (TE-2) cell line.; type: functional, cell-based; summary of the method: as §1

C=C1C(n2cc(Br)c(=O)[nH]c2=O)O[C@H](CO)[C@@H]1O (stereo partly drawn)
IC50 (L1210): > 100 µg/mL

C=C1C(n2cc(F)c(=O)[nH]c2=O)O[C@H](CO)[C@@H]1O (stereo partly drawn)
IC50 (L1210): > 100 µg/mL

C=C1C(n2cc(C)c(N)nc2=O)O[C@H](CO)[C@@H]1O (stereo partly drawn)
IC50 (PC-14): > 100 µg/mL
IC50 (T-24): > 100 µg/mL
IC50 (HL-60): 3 µg/mL (≈ 11.8 µM)
IC50 (PC-6): > 100 µg/mL
IC50 (L1210): 58 µg/mL (≈ 229 µM)
IC50 (SW480): > 100 µg/mL
IC50 (B16): > 100 µg/mL
IC50 (U-937): > 10 µg/mL
IC50 (KB): > 100 µg/mL
IC50 (P-36 (Homo sapiens)): > 100 µg/mL
IC50 (CCRF-CEM): > 1 µg/mL
IC50 (PC10): > 100 µg/mL
IC50 (PC-13): > 100 µg/mL
IC50 [1]: > 100 µg/mL
IC50 [2]: > 100 µg/mL
IC50 (MOLT-4): > 100 µg/mL
IC50 (TE-2): > 100 µg/mL

C=C1C(n2cc(Cl)c(N)nc2=O)O[C@H](CO)[C@@H]1O (stereo partly drawn)
IC50 (L1210): > 100 µg/mL

C=C1C(n2cc(Cl)c(=O)[nH]c2=O)O[C@H](CO)[C@@H]1O (stereo partly drawn)
IC50 (L1210): > 100 µg/mL

C=C1C(n2ccc(N)nc2=O)O[C@H](CO)[C@@H]1O (stereo partly drawn)
IC50 (PC-14): > 100 µg/mL
IC50 (T-24): 1.1 µg/mL (≈ 4.6 µM)
IC50 (HL-60): 0.04 µg/mL (≈ 0.167 µM)
IC50 (PC-6): 39 µg/mL (≈ 163 µM)
IC50 (L1210): 0.37 µg/mL (≈ 1.55 µM)
IC50 (B16): 3 µg/mL (≈ 12.5 µM)
IC50 (U-937): 0.44 µg/mL (≈ 1.84 µM)
IC50 (KB): 1.4 µg/mL (≈ 5.85 µM)
IC50 (P-36 (Homo sapiens)): 0.36 µg/mL (≈ 1.5 µM)
IC50 (CCRF-CEM): 0.067 µg/mL (≈ 0.28 µM)
IC50 (PC10): > 100 µg/mL
IC50 (PC-13): 1 µg/mL (≈ 4.18 µM)
IC50 [1]: 16 µg/mL (≈ 66.9 µM)
IC50 [2]: 8.3 µg/mL (≈ 34.7 µM)
IC50 (MOLT-4): 0.041 µg/mL (≈ 0.171 µM)

C=C1C(n2cc(CC)c(N)nc2=O)O[C@H](CO)[C@@H]1O (stereo partly drawn)
IC50 (L1210): > 100 µg/mL

C=C1C(n2cc(C)c(=O)[nH]c2=O)O[C@H](CO)[C@@H]1O (stereo partly drawn)
IC50 (L1210): 50 µg/mL (≈ 197 µM)

C=C1C(n2cc(F)c(N)nc2=O)O[C@H](CO)[C@@H]1O (stereo partly drawn)
IC50 (PC-14): > 100 µg/mL
IC50 (T-24): 0.94 µg/mL (≈ 3.65 µM)
IC50 (HL-60): 0.053 µg/mL (≈ 0.206 µM)
IC50 (PC-6): 16 µg/mL (≈ 62.2 µM)
IC50 (L1210): 0.33 µg/mL (≈ 1.28 µM)
IC50 (SW480): 4.4 µg/mL (≈ 17.1 µM)
IC50 (B16): 9.2 µg/mL (≈ 35.8 µM)
IC50 (U-937): 0.4 µg/mL (≈ 1.56 µM)
IC50 (KB): 1.4 µg/mL (≈ 5.44 µM)
IC50 (P-36 (Homo sapiens)): 0.25 µg/mL (≈ 0.972 µM)
IC50 (CCRF-CEM): 0.1 µg/mL (≈ 0.389 µM)
IC50 (PC10): > 100 µg/mL
IC50 (PC-13): 1.4 µg/mL (≈ 5.44 µM)
IC50 [1]: 22 µg/mL (≈ 85.5 µM)
IC50 [2]: 8.3 µg/mL (≈ 32.3 µM)
IC50 (MOLT-4): 0.03 µg/mL (≈ 0.117 µM)
IC50 (TE-2): 1.8 µg/mL (≈ 7 µM)

Nc1ccn([C@@H]2O[C@H](CO)[C@@H](O)[C@@H]2O)c(=O)n1 [CYTARABINE]
IC50 (PC-14): > 100 µg/mL
IC50 (T-24): 0.5 µg/mL (≈ 2.06 µM)
IC50 (HL-60): > 0.1 µg/mL
IC50 (PC-6): 50 µg/mL (≈ 206 µM)
IC50 (SW480): > 100 µg/mL
IC50 (B16): 0.24 µg/mL (≈ 0.987 µM)
IC50 (U-937): 0.46 µg/mL (≈ 1.89 µM)
IC50 (KB): 30.5 µg/mL (≈ 125 µM)
IC50 (P-36 (Homo sapiens)): 11.1 µg/mL (≈ 45.6 µM)
IC50 (CCRF-CEM): 0.32 µg/mL (≈ 1.32 µM)
IC50 (PC10): > 100 µg/mL
IC50 (PC-13): > 100 µg/mL
IC50 [2]: > 100 µg/mL
IC50 (TE-2): > 100 µg/mL

C#Cc1cn(C2O[C@H](CO)[C@H](O)C2=C)c(=O)[nH]c1=O (stereo partly drawn)
IC50 (L1210): > 100 µg/mL

C=C1[C@H](n2ccc(=O)[nH]c2=O)O[C@H](CO)[C@H]1O
IC50 (L1210): > 100 µg/mL

O=c1[nH]cc(F)c(=O)[nH]1 [FLUOROURACIL]
IC50 (PC-14): 10 µg/mL (≈ 76.9 µM)
IC50 (HL-60): 1.3 µg/mL (≈ 9.99 µM)
IC50 (B16): 2.6 µg/mL (≈ 20 µM)
IC50 (U-937): 3.5 µg/mL (≈ 26.9 µM)
IC50 (KB): 12.1 µg/mL (≈ 93 µM)
IC50 (P-36 (Homo sapiens)): 10.7 µg/mL (≈ 82.3 µM)
IC50 (PC10): > 100 µg/mL
IC50 [2]: 3.7 µg/mL (≈ 28.4 µM)

C=C1C(n2cc(I)c(=O)[nH]c2=O)O[C@H](CO)[C@@H]1O (stereo partly drawn)
IC50 (L1210): > 100 µg/mL

C=C1C(n2cc(I)c(N)nc2=O)O[C@H](CO)[C@@H]1O (stereo partly drawn)
IC50 (L1210): > 100 µg/mL

C=C1C(n2cc(CC)c(=O)[nH]c2=O)O[C@H](CO)[C@@H]1O (stereo partly drawn)
IC50 (L1210): > 100 µg/mL

C=C1C(n2cc(Br)c(N)nc2=O)O[C@H](CO)[C@@H]1O (stereo partly drawn)
IC50 (L1210): > 100 µg/mL
